High-throughput results deposited in PubChem by several laboratories.
TDP2 inh: TDP2 (human) inhibition, absorbance primary screen. 0.34% of 370,000 active. inhibition, % at 12.8 µM. AID 720702. recombinant TDP2, T5PNP hydrolysis, p-nitrophenol absorbance 415 nm;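 active = inhibition above the mean of all tested compounds plus 3 SD, set per campaign, cut at about 25% in these data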;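 note: 0% = DMSO with enzyme and 100% = buffer with substrate but no TDP2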
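Read-out basis: percent inhibition. System: recombinant human TDP2. Buffer or medium: Mg2+-containing Tris-HCl buffer, pH 7.5. Repeats: single replicate. Timing: reaction 2 h, 37 °C. Benchmarks: high control without enzyme, low control DMSO plus TDP2. Probe or stimulus: 5 mM T5PNP. Doses: 12.8 µM only. Measured by: epi absorbance of p-nitrophenol freed from T5PNP by hydrolysis.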
GSTO1 counter: blocks human GSTO1 in RBBP9 counter-screen; recombinant GSTO1, activity-based probe fluorescence polarization; inhibition, % at 5.96 µM; 1.1% of 300,000 active; AID 1974;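 active = inhibition above the campaign mean inhibition plus 3 SD, cut at about 35% in these data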;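 note: 0% = GSTO1-1 with DMSO and 100% = wells lacking GSTO1-1 enzyme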
Apaf1 inhib: blocks human Apaf-1 apoptosome activity. O14727. reconstituted apoptosome caspase-3 activity, DEVD-Rh110 fluorescence. inhibition, % at 20 µM. 0.71% of 330,000 active. AID 489030; active = inhibition of at least 40% at 20 µM;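 note: plate controls were DMSO wells for no effect and DEVD-CHO caspase inhibitor wells for full effect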
Target sequence (O14727 whole entry, looked up): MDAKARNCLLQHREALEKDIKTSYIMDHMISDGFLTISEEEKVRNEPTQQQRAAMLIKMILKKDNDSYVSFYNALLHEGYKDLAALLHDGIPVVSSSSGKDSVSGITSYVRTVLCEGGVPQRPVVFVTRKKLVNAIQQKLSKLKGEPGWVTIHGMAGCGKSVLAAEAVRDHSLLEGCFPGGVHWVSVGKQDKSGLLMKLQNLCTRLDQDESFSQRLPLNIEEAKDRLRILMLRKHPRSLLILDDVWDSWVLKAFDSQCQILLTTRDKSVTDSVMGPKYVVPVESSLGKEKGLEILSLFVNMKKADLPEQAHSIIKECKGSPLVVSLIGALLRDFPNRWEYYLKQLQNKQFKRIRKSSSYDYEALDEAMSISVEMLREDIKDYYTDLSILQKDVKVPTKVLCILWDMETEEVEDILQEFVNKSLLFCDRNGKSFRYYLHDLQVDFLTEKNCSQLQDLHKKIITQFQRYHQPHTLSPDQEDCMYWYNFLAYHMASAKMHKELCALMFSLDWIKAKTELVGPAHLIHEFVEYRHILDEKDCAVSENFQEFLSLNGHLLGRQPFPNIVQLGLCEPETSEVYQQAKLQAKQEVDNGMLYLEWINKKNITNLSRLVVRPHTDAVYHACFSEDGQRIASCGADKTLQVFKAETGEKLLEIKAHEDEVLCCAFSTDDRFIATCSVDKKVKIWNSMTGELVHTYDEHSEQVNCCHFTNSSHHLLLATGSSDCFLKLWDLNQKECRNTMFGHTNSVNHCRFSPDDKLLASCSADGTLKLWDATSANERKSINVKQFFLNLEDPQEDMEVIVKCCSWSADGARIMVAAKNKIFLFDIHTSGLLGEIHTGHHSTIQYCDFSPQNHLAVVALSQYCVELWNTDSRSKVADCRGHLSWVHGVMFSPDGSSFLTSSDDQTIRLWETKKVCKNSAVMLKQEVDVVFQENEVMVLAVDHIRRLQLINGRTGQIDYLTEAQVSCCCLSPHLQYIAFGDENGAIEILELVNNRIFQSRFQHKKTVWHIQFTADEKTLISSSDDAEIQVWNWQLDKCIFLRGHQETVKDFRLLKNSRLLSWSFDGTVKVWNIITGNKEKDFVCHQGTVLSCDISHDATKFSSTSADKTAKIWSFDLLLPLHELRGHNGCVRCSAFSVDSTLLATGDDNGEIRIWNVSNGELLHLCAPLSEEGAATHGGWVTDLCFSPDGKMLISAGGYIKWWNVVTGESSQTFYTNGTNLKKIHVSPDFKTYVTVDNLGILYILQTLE
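Assay system: Apoptosome proteins | Medium: pH 7.5 Hepes buffer with CHAPS, BSA, DTT | Also added: Cytochrome c and DEVD-Rh110 substrate | Times: 30 min plus 50 min, RT | Detection: Rhodamine 110 fluorescence at Ex 480/Em 540 nm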
CTSL1 counter: blocks F. hepatica cathepsin L1 in PFM18AAP counter-screen; recombinant F. hepatica cathepsin L1, Z-Leu-Arg-MCA fluorescence; inhibition, % at 5.96 µM; 0.49% of 300,000 active;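 active = inhibition above the mean of all tested compounds plus 3 SD, set per screening campaign, cut at about 17% in these data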;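 note: 0% = plate median of test compound wells and 100% = 1 µM Z-Phe-Ala-diazomethylketone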
PAD4 FP inh: inhibitors of human PAD4; recombinant PAD4, RCA probe fluorescence polarization; inhibition, % at 6.36 µM; 0.41% of 330,000 active;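 active = percent inhibition above a cutoff equal to the mean of all tested compounds plus 3 SD, cut at about 15% in these data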;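 note: 0% = PAD4 with RCA probe and DMSO and 100% = probe without PAD4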
GSTO1 inh conf: GSTO1 (human) inhibition, confirmation; shares compounds with GSTO1 counter; recombinant GSTO1, probe fluorescence polarization; inhibition, % at 5.96 µM; 54% of 2,400 active;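 active = inhibition above the primary screen's cutoff, its mean inhibition plus 3 SD, cut at about 35% in these data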;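 note: loss of polarization as inhibitors block binding of rhodamine sulfonate ester activity probe; 0% = GSTO1 with DMSO and 100% = wells lacking GSTO1 enzyme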
GSTO1 recomb ABPP: blocks recombinant human glutathione S-transferase omega 1; recombinant GSTO1, gel ABPP SE-Rh probe fluorescence; AID 463110; inhibition, % at 1 µM; shares compounds with GSTO1 counter; 30% of 130 active;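 active = inhibition of the enzyme GSTO1 above about 75%, limit read from the data; inactive = inhibition below that limit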
PAD4 FP conf: confirmation of human PAD4 inhibitors; shares compounds with PAD4 FP inh; recombinant PAD4, RCA probe fluorescence polarization; inhibition, % at 6.36 µM; AID 488796; 28% of 1,200 active;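 active = mean inhibition across replicates above the hit cutoff set by the earlier primary screen, cut at about 15% in these data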;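 note: inhibitors block active-site labeling by the probe so polarization falls; 0% = PAD4 with probe and DMSO and 100% = probe without PAD4 enzyme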
Apaf-1 inh conf: confirmation of Apaf-1 inhibitors; AID 504614; shares compounds with Apaf1 inhib; 25% of 1,800 active; inhibition, % at 20 µM; reconstituted apoptosome, caspase-3 DEVD-Rh110 fluorescence;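 active = mean inhibition of at least 40% at 20 µM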;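 note: plate controls were DMSO wells for no effect and DEVD-CHO caspase inhibitor control wells for full effect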
Rh110 quench: Rh110 signal interference in Apaf-1 inhibitor counter-screen | 1,800 tested, under 10 active | shares compounds with Apaf1 inhib | Rh110 fluorescence interference, quenched caspase reaction | activation (fluorescence interference), % at 20 µM;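 active = signal rise of 40% or more at 20 µM, treated as a fluorescence artifact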
Fluor interf inh: shows fluorescence interference in the Apaf-1 inhibitor assay format; shares compounds with Apaf1 inhib; fluorescence interference counterscreen, Apaf-1 assay format; IC50, µM; 460 tested, under 10 active; AID 588538; call rule not given here
Active calls of the source: *; · = no result given; ! = a repeat was not active. An excerpt weighted towards active compounds, which were near 1.8% of everything screened.

SMILES	TDP2 inh	GSTO1 counter	Apaf1 inhib	CTSL1 counter	PAD4 FP inh	GSTO1 inh conf	Apaf-1 inh conf	Rh110 quench	others
COc1cc(/C=N/NC(=O)c2cccc(NC(=O)c3ccccc3)c2)ccc1O	-17.4	-3.5	6.3	0.9	-6.7	·	·	·
CN(C)c1ccc(N/C=C/C(=O)c2ccccc2)cc1	12.0	61.8*	2.9	0.6	17.3*	-0.6	·	·	PAD4 FP conf=-3.0
COc1cccc(Cn2c(N)c(C#N)c3nc4ccccc4nc32)c1OC	-7.7	40.8*	92.2*	0.7	-12.1	-2.3	11.4	7.9
Cc1csc(=Nc2c(C)n(C)n(-c3ccccc3)c2=O)n1-c1ccccc1	-5.7	-5.8	-1.1	-4.4	0.2	·	·	·
Cc1ccccc1N=Cc1cccc(O)c1O	·	69.6*	73.8*	2.2	2.6	9.6	9.2	3.7
O=C(N[C@@H]1CC[C@H]2SC[C@H](C(=O)O)N2C1=O)OCC1c2ccccc2-c2ccccc21	-4.5	·	·	·	·	·	·	·
O=C(CCNC(=O)c1ccc([N+](=O)[O-])cc1)Nc1ccc(Cl)c(S(=O)(=O)N2CCOCC2)c1	5.3	·	-0.2	·	-1.4	·	·	·
O=C(CC1Nc2cccc3cccc(c23)NC1=O)Nc1ccccc1 (stereo not given)	16.7	37.6*	96.1*	3.4	25.2*	19.6	13.9	0.6	PAD4 FP conf=3.5
COc1ccc2nc3cccc(OC)c3nc2c1	1.5	56.5*	96.6*	19.1*	-0.7	87.4*	26.9	0.8
CCOC(=O)CCc1nc2ccccc2[nH]1	-1.0	7.3	-19.2	-2.5	-0.2	·	·	·
COC(=O)C1=C(C)N(C)C(=NCc2ccc(OC)cc2)NC1c1cccc(Cl)c1 (stereo not given)	-7.2	·	·	·	·	·	·	·
Brc1cccc(C=Nc2cccc3ncccc23)c1	-0.9	5.5	-8.8	-3.3	-4.2	·	·	·
COC(=O)CCCC1=CC2=C(c3ccccc3)C(=O)C(C)(OC(=O)C3CCCC3)C(=O)C2=CN1CCN1CCOCC1 (stereo not given)	-9.4	19.4	7.8	1.5	-17.2	·	·	·
CC(C)=C1C(=O)NN(c2cccc(Cl)c2)C1=O	-3.1	17.2	8.4	0.3	-3.1	·	·	·
Cc1[nH]c2ccccc2c1CC(=O)Nc1ccc(Nc2cccnc2)c(-c2ccc(Oc3ccccc3)cc2)c1	-2.8	·	·	·	·	·	·	·
C=CCN1C=C2C(=O)C(C)(OC(=O)CCC(=O)OC)C(=O)C(Br)=C2C=C1c1ccc(OC)cc1 (stereo not given)	·	61.2*	67.2*	-5.0	-6.1	69.2*	60.7*	9.1	Fluor interf inh=>100
O=C(CCl)N(c1ccc(Cl)cc1)c1c[nH]c2ccccc12	9.5	71.6*	24.3	1.3	16.6*	82.2*	·	·	GSTO1 recomb ABPP=63.0;PAD4 FP conf=33.8*
CCOC(=O)c1c(NCC2CCCO2)c2ccccc2[nH]c1=O (stereo not given)	-2.4	4.3	3.5	-0.1	-0.1	·	·	·
S=C(Nc1ccc(N2CCOCC2)cc1)Nc1ccc2nc(-c3ccco3)c(-c3ccco3)nc2c1	14.1	49.8*	41.3*	5.8	3.0	5.5	26.0	8.8
COC(=O)c1ccc(S(=O)(=O)N2CCC(NC(=O)CCc3ccccc3)CC2)cc1	-5.1	·	·	·	·	·	·	·
Oc1c(Br)cc(Br)cc1C=Nc1cccc2ncccc12	23.7	73.4*	96.6*	8.2	37.4*	6.1	55.8*	5.8	PAD4 FP conf=-10.1;Fluor interf inh=>100
CCC(=O)N(C1=C(NC)C(=O)c2ccccc2C1=O)C(C)C	6.3	50.2*	68.6*	5.7	-5.5	12.6	49.2*	-0.8	Fluor interf inh=>100
CC(=O)NC1=C(N(C)C2CCS(=O)(=O)C2)C(=O)c2ccccc2C1=O (stereo not given)	11.5	37.7*	54.1*	7.1	-10.2	4.2	67.4*	9.2	Fluor interf inh=>100
CCCC(=Nc1ccccc1)C1=C(O)C(C(=O)OC)C(C)(C)CC1=O (stereo not given)	-9.2	1.2	-3.4	-2.9	-2.3	·	·	·
COC(=O)CCC(=O)OC1(C)C(=O)C2=CN(C3CCCC3)C(c3ccc(OC)cc3)=CC2=C(Br)C1=O (stereo not given)	0.1	50.3*	64.1*	-3.7	-22.8	30.0	76.8*	5.2	Fluor interf inh=>100
SMILES	TDP2 inh	GSTO1 counter	Apaf1 inhib	CTSL1 counter	PAD4 FP inh	GSTO1 inh conf	Apaf-1 inh conf	Rh110 quench	others
CCN(CC)CCCNC1=C(Cl)C(=O)c2ccccc2C1=O	6.2	65.6*	50.4*	17.0*	-9.8	47.0*	65.1*	4.1	Fluor interf inh=>100
CN1CCC(N[C@@H](Cc2c[nH]c3ccccc23)C(=O)NCCCc2ccccc2)(C(=O)NCCc2c[nH]c3ccccc23)CC1	-8.6	·	·	·	·	·	·	·
CCC(=O)N1CCc2cc(Br)c(S(=O)(=O)NC3CCN(Cc4ccccc4)CC3)cc21	1.7	·	·	·	·	·	·	·
Cc1ccccc1N1CCN(S(=O)(=O)c2ccc3c(c2)n(C)c(=O)c(=O)n3C)CC1	-0.8	·	·	·	·	·	·	·
CCOC(=O)Nc1cc(=O)c([N+](=O)[O-])c(N)[nH]1	-6.2	·	·	·	·	·	·	·
Cc1oc2c(c1C(=O)N1CCC(C)CC1)C(=O)c1ccccc1C2=O	16.4	39.5*	41.5*	13.6	8.7	8.4	33.2	-0.2
O=C1C(NS(=O)(=O)c2cccs2)=C(N2CCN(c3cccc(Cl)c3)CC2)C(=O)c2ccccc21	4.2	49.8*	57.8*	-0.8	-11.9	13.9	33.2	13.6
CC1(C)Nc2ccc(O)cc2-c2c1ssc2=S	5.3	63.0*	51.3*	4.6	41.1*	25.2	33.6	15.2	PAD4 FP conf=17.5*
O=C(C1CCN(c2ncnc3c2sc2cccc(F)c23)CC1)N1CCN(Cc2ccccc2)CC1	-2.9	·	·	·	·	·	·	·
CC(=O)OCCCN1CCC2(CCCCC2)C1=O	11.3	·	·	·	·	·	·	·
O=C(Cc1cc(=O)[nH][nH]1)N/N=C/C(Cl)=C/c1ccccc1	-10.9	54.0*	49.1*!	1.9	6.8	19.9	20.0	3.2
COc1ccc(-n2c(N)c(C(=O)NCc3ccco3)c3nc4ccccc4nc32)cc1OC	-2.7	6.4	3.0	5.1	-2.0	·	·	·
CCCn1c(N2CCC(Cc3ccccc3)CC2)nc2c1c(=O)[nH]c(=O)n2C	-7.6	6.1	35.7	2.6	-1.6	·	·	·
Nc1c(C(=O)NCc2ccc3c(c2)OCO3)c2nc3ccccc3nc2n1CCCN1CCOCC1	-5.1	50.0*	90.3*	2.5	-14.6	-3.8	44.1*	10.1	Fluor interf inh=>100
COC(=O)[C@]12C[C@H](CC(=O)N3CCCCC3)C(=O)N(CCC3=CCCCC3)C1=C[C@H](COCc1ccccc1)O[C@@H]2C	1.7	·	·	·	·	·	·	·
COc1ccccc1N=Nc1ccc(O)c2ncccc12	12.3	50.9*	90.0*	1.4	-6.0	9.8	31.5	14.5
